Screening results deposited in PubChem BioAssay by The Scripps Research Institute Molecular Screening Center.
Compounds with a hit are over-represented: about 2.5% of the library has one in this group of screens.
CHO parental Ca – ATP-evoked calcium signal inhibitors, parental CHO, primary screen, counter-screen for OX1R antagonist project, cell-based, fluorescence, Fluo-8 calcium dye; 330,000 tested, 0.63% active; inhibition, % at 5.6 µM; parental CHO-K1, ATP-induced calcium, Fluo-8 fluorescence; AID 463079, 2010;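 active = inhibition above that plate's mean sample inhibition plus 3 SD, cut at about 26% in these data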;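 also: 0% = ATP-challenged DMSO wells and 100% = DMSO wells without ATP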
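Assay system – parental CHO cells · Reagent – ATP stimulus · Detection – intracellular calcium via Fluo-8 no-wash fluorescent dye · Evaluation – percent inhibition of ATP-evoked calcium rise, normalized to controls · Controls – ATP wells versus no-ATP DMSO wells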
OX1R antag-1 – OX1R (HCRTR1) antagonists, primary screen, fluorescence, CHO/OX1R cells, Fluo-8 calcium, orexin A; AID 434989, 2010; inhibition, % at 5 µM; 330,000 tested, 0.43% active; Fluo-8 calcium fluorescence; Orexin/Hypocretin receptor type 1 (Homo sapiens), O43613;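 active = inhibition above its plate's threshold, mean inhibition of all tested compounds on the plate plus 3 SD, cut at about 37% in these data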;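 also: 0% = orexin A challenge wells and 100% = SB-334867-A antagonist wells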
Target sequence (O43613 whole entry, looked up): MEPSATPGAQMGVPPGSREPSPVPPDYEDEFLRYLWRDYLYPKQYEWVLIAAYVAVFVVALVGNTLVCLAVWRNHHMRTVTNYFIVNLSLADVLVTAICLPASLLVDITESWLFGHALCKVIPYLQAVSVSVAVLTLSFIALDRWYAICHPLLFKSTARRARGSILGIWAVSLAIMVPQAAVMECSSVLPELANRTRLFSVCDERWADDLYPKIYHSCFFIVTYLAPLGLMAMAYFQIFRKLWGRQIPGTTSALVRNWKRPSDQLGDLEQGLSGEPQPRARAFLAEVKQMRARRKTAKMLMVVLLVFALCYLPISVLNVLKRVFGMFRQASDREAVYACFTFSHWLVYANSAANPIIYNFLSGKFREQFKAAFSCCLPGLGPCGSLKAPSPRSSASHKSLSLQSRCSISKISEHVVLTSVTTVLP
TRPML3 agonist – human TRPML3 channel agonists, primary screen, cell-based, HEK293 TRPML3-YFP, Fluo-8 calcium fluorescence, 3 µM. 100% = the carbachol control signal. activation, % at 3 µM. AID 1448, 2008. Mucolipin-3 (Homo sapiens), Q8TDD5. 220,000 tested, 0.29% active;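 active = activation above its plate's cutoff, the mean activation of the plate's test wells plus 3 SD, cut at about 12% in these data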;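 also: 0% = DMSO only wells and 100% = carbachol wells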
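Test system – HEK293 line with stable expression of human TRPML3-YFP channel · Control set – carbachol 87 µM final as high control (100%), DMSO as low control (0%) · Signal – Fluo-8 calcium dye fluorescence, ex 470-495, em 515-575 nm · Incubation – 1-h 37 °C dye load, 5-s basal, 120-s post-compound reads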
OX1R antag-2 – antagonists of human orexin 1 receptor (OX1R); Orexin/Hypocretin receptor type 1 (Homo sapiens), O43613; inhibition, % at 6.6 µM; AID 485270, 2010; OX1R-expressing cells, FRET antagonist read-out; 330,000 tested, 1.8% active; in the data active = inhibition mostly above about 38%, no sharp cut-off; inactive = mostly below about 40%;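 also: 0% = agonist challenge alone and 100% = reference antagonist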
zfTRPN1 agonist – zebrafish TRPN1 channel agonists, primary screen, cell-based, HEK293, calcium fluorescence; AID 1424, 2008; 220,000 tested, 0.18% active; HEK293 zebrafish TRPN1-YFP, Fluo-8 calcium fluorescence; 100% = response to 87 µM carbachol; transient receptor potential cation channel N1 (TRPN1/NompC), Danio rerio; activation, % at 3 µM;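 active = activation above its plate's cutoff, the mean activation of test wells on that plate plus 3 SD, cut at about 19% in these data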;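 also: 0% = DMSO alone and 100% = 87 µM carbachol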
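Assay system: Zebrafish TRPN1-YFP in HEK293 cells | Incubation: Dye loading 1 h at 37 °C, then 30 min room temperature | Measured by: Kinetic Fluo-8 fluorescence, ex 470-495, em 515-575 nm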
TRPN1 ag 2 – zebrafish TRPN1 channel agonists, counter-screen for TRPML3 agonist project, cell-based, HEK293 TRPN1-YFP, Fluo-8 calcium; 310 tested, 10% active; activation, % at 3 µM; AID 1525, 2009; shares compounds with TRPML3 agonist; Fluo-8 calcium fluorescence; scaled: carbachol wells 100%, DMSO wells 0%;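 active = mean activation over replicates above a set limit taken from the earlier TRPN1 channel primary screen, cut at about 19% in these data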;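 also: 100% = carbachol and 0% = 0.3% DMSO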
TRPML3 confirm – human TRPML3 channel agonists, confirmation, cell-based, HEK293 TRPML3-YFP, Fluo-8 calcium, triplicate; shares compounds with TRPML3 agonist; Fluo-8 calcium fluorescence; 100% set by carbachol, 0% by DMSO; activation, % at 3 µM; 310 tested, 80% active;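 active = activation above a set limit derived from the earlier primary screen, cut at about 12% in these data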
Numbers without * were called inactive; x = no result given.

SMILES	CHO parental Ca	OX1R antag-1	TRPML3 agonist	OX1R antag-2	zfTRPN1 agonist	TRPN1 ag 2	TRPML3 confirm
CC(=O)Nc1ccc(Nc2ncc([N+](=O)[O-])c(Nc3ccc(NC(C)=O)cc3)n2)cc1	-11.0	-15.3	-0.3	9.3	-0.7	x	x
CCOC(=O)c1c(CSc2ccc(C)cc2)oc2ccc(O)cc12	9.1	1.6	29.9*	21.7	-2.7	-1.2	46.1*
CN(C1CCCCC1)S(=O)(=O)c1cccc(C#N)c1	-7.9	-10.1	63.1*	19.7	0.3	0.0	44.0*
COc1ccc(C(C(=O)NC2CCCC2)N(Cc2ccccc2)C(=O)c2nsc(Cl)c2Cl)cc1 (stereo not given)	-5.1	10.8	17.0*	19.1	-1.5	-0.3	24.5*
CC(=O)Nc1cccc(C(=O)OCC(=O)NCc2ccc(F)cc2)c1	-1.5	-13.9	2.1	5.7	1.1	x	x
Cc1cc(C)c(S(=O)(=O)Nc2ccccc2-c2ccccc2)c(C)c1	-9.8	-23.0	13.2*	28.0	-0.5	-0.3	44.6*
CC12CCC(C(=O)N(CSC(=S)N/N=C\c3ccccc3)C1=O)C2(C)C (stereo not given)	-6.8	-19.4	43.3*	15.3	0.4	-0.5	1.7
O=C(OCn1ncc(Br)c(Br)c1=O)c1ccccc1Cl	-2.7	1.9	-0.1	35.0	-1.5	x	x
Cc1ccc(-n2c3nc(=O)n(C)c(=O)c-3cc3ccccc32)cc1	-17.6	-9.8	0.9	49.5*	2.3	x	x
CCCN1C=CC(=C/C=C(\C#N)C(=O)OCC)C=C1	32.6*	36.3	15.4*	73.5*	19.2*	x	x
CC(C)C(NS(=O)(=O)c1cccc2nsnc12)C(=O)Nc1nccs1 (stereo not given)	-10.7	-10.8	-0.3	36.6	-0.2	x	x
c1ccc2nc(-c3ccc(N4CCOCC4)cc3)ccc2c1	-6.8	-12.7	0.6	33.1	0.1	x	x
CCOC(=O)c1ccc(NC(=S)N2CCN(C(=O)C3CCCO3)CC2)cc1 (stereo not given)	7.2	-3.9	x	24.4	x	x	x
COc1cc(C)nc(N(Cc2ccccc2)S(=O)(=O)c2ccc(C)cc2)n1	12.2	-6.0	27.5*	26.7	1.2	-0.1	50.5*
CC(NC(=O)COC(=O)COc1ccc(C(=O)c2ccccc2)cc1)c1ccccc1 (stereo not given)	-7.2	-13.0	x	2.8	x	x	x
O=C(c1ccc(S(=O)(=O)N2CCCCCC2)cc1)N1CCN(c2ccccc2F)CC1	-11.4	-17.6	x	-5.1	x	x	x
CC12CCC(C(=O)N(CSC(=S)N/N=C\c3ccccc3Cl)C1=O)C2(C)C (stereo not given)	1.6	-13.5	38.4*	30.0	-0.6	-1.1	-0.2
O=C(COC(=O)C1CC2C=CC1C2)Nc1ccccc1[N+](=O)[O-] (stereo not given)	-0.6	-8.8	x	10.7	x	x	x
COc1cc([N+](=O)[O-])ccc1NC(=O)Nc1ccc2c(c1)OCCO2	8.3	-17.1	0.8	13.1	0.5	x	x
COc1ccc(N2C(=O)C(F)(F)C2c2ccccc2F)cc1 (stereo not given)	x	x	21.4*	x	-2.8	-2.1	33.7*
CC(=O)Nc1cccc(NC(=O)C(C)N2c3cccc4cccc(c34)S2(=O)=O)c1 (stereo not given)	-4.6	2.0	x	22.5	x	x	x
COc1ccc(C(=O)CSc2nnc(CNC(=O)c3ccccc3)o2)cc1	-9.2	0.3	x	1.2	x	x	x
Nc1c(C(=O)CSc2ncccn2)c(=O)[nH]c(=O)n1C1CC1	-4.7	-9.5	x	0.5	x	x	x
